# Rows were chosen to be rich in hits. Some 3.5% of all compounds tested hit in one or more screens of this group.
# RGS4 inh – RGS4 inhibitors, primary screen, cell-based, HEK293 M3R inducible RGS4, calcium flux | Regulator of G-protein signaling 4 (Homo sapiens), P49798 | Fluo-4 calcium flux; stronger effect = higher value; triggered by carbachol at its EC20 | B-score at 10 µM | hit rate 0.45% among 310,000;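 active = B-score, a plate-corrected calcium signal, over three deviations above library mean, with baseline fluorescence within five deviations of library mean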;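 also: RGS4 expression induced by doxycycline in cells with stable M3 receptor; B-score is computed from the integrated fluorescence ratio over baseline after carbachol; higher B-score means a larger calcium signal and so more RGS4 inhibition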
# Target sequence (P49798 whole entry, looked up): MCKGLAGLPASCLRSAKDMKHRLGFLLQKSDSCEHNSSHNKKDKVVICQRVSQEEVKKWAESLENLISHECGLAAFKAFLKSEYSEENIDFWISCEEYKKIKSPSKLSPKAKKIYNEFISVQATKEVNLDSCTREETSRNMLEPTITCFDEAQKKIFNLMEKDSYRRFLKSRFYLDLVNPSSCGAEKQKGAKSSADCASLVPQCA
# MrgX1 PAM – positive allosteric modulators of MrgX1, primary screen, HEK293 cells, Fluo-4 calcium flux; Mas-related G-protein coupled receptor member X1 (Homo sapiens), Q96LB2; FDSS; stronger effect = higher value; B-score at 10 µM; hit rate 0.63% among 310,000; AID 588675, 2011;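 active = plate-corrected calcium response at least 3 library SD above typical, normal starting fluorescence, not activating the receptor alone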;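 also: compound read alongside a low EC10 to EC30 dose of BAM8-22 agonist; peak minus trough fluorescence over baseline measured at the second addition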
# Target sequence (Q96LB2 whole entry, looked up): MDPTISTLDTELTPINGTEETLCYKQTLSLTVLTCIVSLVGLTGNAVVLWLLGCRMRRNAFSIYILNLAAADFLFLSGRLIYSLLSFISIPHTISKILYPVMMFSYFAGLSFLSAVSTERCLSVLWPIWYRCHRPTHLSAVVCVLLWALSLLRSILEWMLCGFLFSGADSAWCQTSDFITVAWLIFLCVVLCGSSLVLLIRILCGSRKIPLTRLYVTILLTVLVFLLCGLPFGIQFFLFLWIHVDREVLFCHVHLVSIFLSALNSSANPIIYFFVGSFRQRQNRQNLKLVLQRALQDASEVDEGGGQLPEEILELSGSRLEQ
# MrgX1 agonist – agonists of human MrgX1 receptor, primary screen, HEK293 cells, Fluo-4 calcium flux; Mas-related G-protein coupled receptor member X1 (Homo sapiens), Q96LB2; B-score at 10 µM; hit rate 0.44% among 310,000; Fluo-4 calcium fluorescence, agonist mode; stronger effect = higher value; AID 588627, 2011;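 active = calcium response B-score plate-corrected fluorescence ratio at least 3 library SD, with starting fluorescence B-score inside 5 SD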
#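 times = overnight plating, then 30 min 37 °C plus 30 min room-temperature dye loading | assay system = stable human MrgX1 HEK293 cell line | input = fifteen thousand cells per well | signal = kinetic calcium dye fluorescence, Fluo-4 NW | dosing = compound delivered in addition one of three | read-out = B-scored fluorescence response ratio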
# RGS4 pot – RGS4 potentiators or activators, primary screen, cell-based, HEK293 M3R inducible RGS4, calcium flux | carbachol calcium flux Fluo4; stronger effect = lower value | B-score at 10 µM | hit rate 0.92% among 310,000;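 active = B-score of the integrated calcium signal more than 4 SD below the library mean, with starting fluorescence not abnormally high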;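 also: negative B-score means reduced calcium response which marks RGS4 activation or potentiation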
#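 System – HEK293 FlpIn-TREx cells, stable M3R, doxycycline-inducible RGS4 · Reagent – ECmax carbachol challenge · Times – compound preincubation 20 min at room temperature before agonist · Technique – Fluo4 fluorescence kinetic imaging of calcium · Measure – B score of integrated Fluo4 ratio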
# MrgX1 antag – antagonists of human MrgX1 receptor, primary screen, HEK293 cells, Fluo-4 calcium flux; Mas-related G-protein coupled receptor member X1 (Homo sapiens), Q96LB2; BAM8-22 antagonism; stronger effect = lower value; B-score at 10 µM; hit rate 1.3% among 310,000; AID 588676, 2011;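 active = calcium-response B-score plate-corrected more than 3 library SD below zero, starting fluorescence within 5 deviations, no agonist response on first addition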;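 also: peak minus trough fluorescence over baseline after final BAM8-22 challenge near maximal dose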
# MrgX1 ant reconf – MrgX1 receptor antagonists, duplicate retest, confirmation, HEK293 cells, Fluo-4 calcium flux; shares compounds with MrgX1 antag; BAM8-22 calcium flux; stronger effect = lower value; remaining BAM8-22 calcium response % of control (stronger effect = lower value), % at 10 µM; hit rate 19% among 2,300; AID 602420, 2012;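 active = remaining agonist calcium response no higher than 100% minus 3 SD of agonist-only control wells, with starting fluorescence near control levels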;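 also: agonist BAM8-22 given at a near maximal EC90 to ECmax level; peak minus minimum fluorescence divided by baseline after agonist addition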
# HEK293 Ca flux – nonspecific calcium signal in parental HEK293, confirmation, counter-screen for MrgX1 antagonist project, parental HEK293 cells, Fluo-4 calcium flux; shares compounds with MrgX1 antag; Fluo-4 calcium fluorescence, FDSS; fluorescence ratio F(max-min)/F0 at 10 µM; hit rate 2% among 4,000;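 active = duplicate-averaged calcium fluorescence ratio at least three times the standard deviation of buffer wells, a nonspecific response in parental cells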
# HEK293 Ca counter – calcium response in parental HEK293 cells, primary screen, counter-screen for MrgX1 allosteric activator project, cell-based, Fluo-4 calcium flux, duplicate; shares compounds with MrgX1 antag; Fluo-4 fluorescence ratio; stronger effect = higher value; fluorescence ratio F(max-min)/F0 at 10 µM; hit rate 0.4% among 4,000;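 active = calcium fluorescence ratio, averaged over duplicates, at least 3 SD of the buffer-well ratio, meaning a nonspecific response in receptor-free cells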;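 also: untransfected parental HEK293 lacking MrgX1 used as counterscreen for MrgX1 allosteric activators; fluorescence change taken during the second addition on a kinetic imager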
# HEK293 Ca cntr2 – calcium response in parental HEK293 cells, primary screen, counter-screen for MrgX1 agonist project, cell-based, Fluo-4 calcium flux, duplicate, agonist mode; shares compounds with MrgX1 antag; fluorescence ratio F(max-min)/F0 at 10 µM; AID 624115, 2012; Fluo-4 calcium fluorescence (FDSS); stronger effect = higher value; hit rate 8.7% among 4,000;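 active = calcium fluorescence ratio at least three times the spread of buffer wells, meaning a non-specific response in parental cells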
# Active calls of the source: *; i = inactive; · = no result given.
SMILES,RGS4 inh,MrgX1 PAM,MrgX1 agonist,RGS4 pot,MrgX1 antag,MrgX1 ant reconf,HEK293 Ca flux,HEK293 Ca counter,HEK293 Ca cntr2
CCn1c(/C=C/c2ccc(O)cc2)nc2ccccc2c1=O,i,i,i,i,i,·,·,·,·
S=C(NCCc1ccccn1)Nc1cc(Cl)cc(Cl)c1,i,i,i,i,-4.53*,80.8%*,i,i,i
CC(C)OC(=O)NCCOC(=O)Nc1ccc(Cl)cc1,i,i,i,i,i,·,·,·,·
CCOc1ccc(S(=O)(=O)Nc2ccc(S(=O)(=O)N3CCCC3)cc2)cc1,i,i,i,i,i,·,·,·,·
CCOc1ccc(C(C(=O)NC2CCCC2)N(CCCO)C(=O)c2ccc(-c3ccccc3)[nH]2)cc1 (configuration not stated),i,i,i,i,i,·,·,·,·
C=CCNC(=O)CSc1nc2sccc2c(=O)n1-c1ccccc1,i,i,i,i,-5.09*,i,i,i,i
CC(C)(C)c1ccc(Oc2ccc(NC(=O)C3CC=CCC3C(=O)O)cc2)cc1 (configuration not stated),i,i,i,i,-9.01*,i,i,i,i
NC(=O)C1CCN(CC(=O)Nc2cccc(C(=O)Nc3cccc(C(F)(F)F)c3)c2)CC1,i,i,i,i,-7.03*,83.7%*,i,i,i
COc1cc(OC)c(/C=N/n2c(C)nnc2C)c(OC)c1,i,i,i,i,-4.78*,i,i,i,i
O=C(NC1CCCN(c2ccc(C(F)(F)F)cn2)C1)c1ccnc(Cl)c1 (configuration not stated),i,i,i,i,-4.91*,83.6%*,i,i,i
CCOc1ccc(NC(=O)CN2CCN(S(=O)(=O)c3ccc(Cl)cc3)CC2)cc1,i,i,i,i,-4.52*,i,i,i,i
CCOC(=O)c1cc2c3ccccc3n(CC)c2nc1N,i,i,i,i,-5.78*,i,i,i,i
CCN(CC)c1ccc(C(=O)O)cc1,i,i,i,i,-5.71*,i,i,i,i
Cc1nc2c(-c3ccc(Cl)cc3)cnn2c2c1CCC2,i,i,i,i,-5.14*,i,i,i,i
Clc1cccc(Cl)c1CNc1ccc(N2CCCC2)cc1,i,i,i,i,i,·,·,·,·
CCOC(=O)c1nn(-c2sc(C(=O)OC)c(C)c2C(=O)OC)cc1O,i,i,i,i,-6.78*,61.6%*,i,i,i
CC(C)NC(=O)NC(=O)COc1ncnc2sccc12,i,i,i,i,-4.89*,i,i,i,i
Cc1cc2ccccc2n1CCNC(=O)C1CC1,i,i,i,i,-5.99*,i,i,i,i
CC1CCCN(C(=O)Nc2ccc(Br)cc2Cl)C1 (configuration not stated),i,i,i,i,i,·,·,·,·
CC(C)(CO)NC(=O)Nc1ccc(Cl)c(Cl)c1,i,i,i,i,-7.71*,i,i,i,i
CC(NC(=O)c1ccco1)c1ccc(-n2ccnc2)cc1 (configuration not stated),i,i,i,i,i,·,·,·,·
CCCCCCCCn1ccc(=N)cc1,i,i,i,i,i,·,·,·,·
CC(C)c1nnc(NC(=O)CCC2CCCCC2)s1,i,i,i,i,i,·,·,·,·
COC(=O)CSc1nc2c(c(-c3ccc(C)o3)c1C#N)CCCC2,i,i,i,i,-6.89*,i,i,i,i
C=CCn1c(N)nc2ccccc21,i,i,i,i,-4.61*,i,i,i,i
SMILES,RGS4 inh,MrgX1 PAM,MrgX1 agonist,RGS4 pot,MrgX1 antag,MrgX1 ant reconf,HEK293 Ca flux,HEK293 Ca counter,HEK293 Ca cntr2
COc1ccc(CCC(=O)N2CCN(c3ccccc3)CC2)cc1OC,i,i,i,i,i,·,·,·,·
CC(=O)c1ccc(NC(=O)CCNC(=O)c2ccccc2Cl)cc1,i,i,i,i,i,·,·,·,·
CCCCCCCCCCOC(=O)Cn1c(COc2ccccc2C)[n+](C)c2ccccc21,i,i,i,-7.42*,-11.8*,i,i,i,i
Nc1nc(CSc2nc3ccccc3s2)nc(N2CCCCC2)n1,i,i,i,i,i,·,·,·,·
Brc1c(C[n+]2ccccc2)nc2ccccn12,i,i,i,i,i,·,·,·,·
O=C(OCCN1CCOCC1)c1ccc(O)cc1,i,i,i,i,i,·,·,·,·
O=C(NCCc1cccc(F)c1)C1CCN(S(=O)(=O)c2ccccc2)CC1,i,i,i,i,i,·,·,·,·

# From PubChem
